# Source: PubChem BioAssay
# Hits are enriched below; roughly 2.9% of the tested compounds scored in any of these assays.
# ERAP1 HTS inh: inhibitors of human ERAP1 aminopeptidase | Q9NZ08 | 340,000 compounds, 0.15% hits | recombinant ERAP1, Leu-AMC fluorescence, 60 min | inhibition, % at 10.7 µM;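 active means mean replicate inhibition of at least 30%, or all replicates individually reaching that 30% level; inactive means mean below 30% and not every replicate reaching it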;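 further: 0% = neutral control wells and 100% = L-leucinethiol positive control wells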
# Target sequence (Q9NZ08 whole entry, looked up): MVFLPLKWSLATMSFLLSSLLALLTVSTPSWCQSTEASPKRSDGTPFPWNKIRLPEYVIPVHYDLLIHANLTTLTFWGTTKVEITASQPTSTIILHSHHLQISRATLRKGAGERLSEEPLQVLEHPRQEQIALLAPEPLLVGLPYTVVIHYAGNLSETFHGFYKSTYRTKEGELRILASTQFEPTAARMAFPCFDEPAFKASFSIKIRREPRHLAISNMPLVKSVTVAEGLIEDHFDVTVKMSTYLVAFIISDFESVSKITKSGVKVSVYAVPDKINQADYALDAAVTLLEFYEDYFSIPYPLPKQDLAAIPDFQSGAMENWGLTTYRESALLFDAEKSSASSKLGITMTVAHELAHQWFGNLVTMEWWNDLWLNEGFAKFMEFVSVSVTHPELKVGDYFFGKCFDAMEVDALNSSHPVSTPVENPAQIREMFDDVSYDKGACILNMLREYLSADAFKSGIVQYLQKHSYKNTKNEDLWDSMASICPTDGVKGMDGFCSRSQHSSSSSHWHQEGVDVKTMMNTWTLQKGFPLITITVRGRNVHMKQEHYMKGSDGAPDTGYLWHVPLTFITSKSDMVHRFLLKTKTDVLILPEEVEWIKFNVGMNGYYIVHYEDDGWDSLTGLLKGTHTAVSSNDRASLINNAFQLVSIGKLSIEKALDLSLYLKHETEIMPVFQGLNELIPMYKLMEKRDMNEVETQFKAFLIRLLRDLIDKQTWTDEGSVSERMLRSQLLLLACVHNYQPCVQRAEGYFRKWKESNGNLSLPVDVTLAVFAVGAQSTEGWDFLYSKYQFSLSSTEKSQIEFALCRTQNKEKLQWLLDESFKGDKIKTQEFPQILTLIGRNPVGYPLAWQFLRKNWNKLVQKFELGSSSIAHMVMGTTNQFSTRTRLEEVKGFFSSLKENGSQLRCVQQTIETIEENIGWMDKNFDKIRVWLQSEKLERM
# S100A4 inh HTS: S100A4-myosin IIA interaction inhibition. inhibition, % at 10.7 µM. 360,000 compounds, 0.14% hits. S100A4/TAMRA-MyoIIA peptide fluorescence polarization;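 active means mean inhibition of at least 70% across replicates, with every replicate also reaching that level; inconclusive means mean inhibition reaches 70% but some replicates fall short; inactive means mean inhibition below 70%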
#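 System – human S100A4 monomer protein, biochemical binding assay · Buffer or medium – Calcium-containing HEPES buffer, pH 7.2 · Timing – 5 min between mix addition and reading · Also added – TAMRA-labelled myosin IIA heavy-chain peptide probe, 5 nM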
# DENV2 CPE: inhibitors of DENV2 cytopathic effect; 350,000 compounds, 1.7% hits; DENV2-infected cells, cytopathic effect rescue, plate reader; CPE inhibition, % at 9.99 µM; in the data active means CPE inhibition above about 20%, passing the limit was not always enough; inconclusive means no clear call, values can overlap the other calls; tested in BHK-21 cells;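 further: 0% = median of neutral control wells and 100% = median of positive control wells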
# SIRT5 inh: sirtuin-5 (human) deacylase inhibition; Q9NXA8; inhibition, % at 15 µM; Purified SirT5, succinyl-peptide AMC, trypsin-coupled fluorescence; AID 652115; 330,000 compounds, 1.1% hits; in the data active means inhibition above about 15%; inconclusive means no clear call, values can overlap the other calls
# CAL PDZ FP-1: inhibitors of human CAL PDZ peptide binding; Q9HD26; purified CAL PDZ, TMR-peptide fluorescence polarization, 1 h; inhibition, % at 24.9 µM; 300,000 compounds, 0.92% hits; AID 602252;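 active means mean inhibition of at least 30% with at least half of replicates also reaching 30%; inconclusive means no clear call, values can overlap the other calls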;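 further: 0% = DMSO neutral control and 100% = excess unlabeled competitor peptide PRC23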
# CAL PDZ FP-2: blocks peptide binding to human CAL PDZ domain. inhibition, % at 20 µM. purified CAL PDZ, TMR-peptide fluorescence polarization, 1 h. 330,000 compounds, 0.02% hits. AID 504414. Q9HD26;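 active means highest replicate inhibition of at least 40%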;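 further: plate controls were DMSO neutral control wells for no effect and unlabeled competitor peptide control wells for full effect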
#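 System: purified tagged CAL PDZ domain construct (CerCALP). Schedule: 1 h incubation at room temperature before polarization reading. Medium: 25 mM sodium phosphate pH 7.4, 150 mM NaCl, TCEP, IgG, Thesit. Read-out: percent inhibition from loss of millipolarization. Measured by: FP readout, S and P plane fluorescence. Probe or stimulus: fluorescent TMR peptide probe.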
# * hit, by the source's call; ? = inconclusive; · = no result shown; ! = not confirmed by another sample.
SMILES,ERAP1 HTS inh,S100A4 inh HTS,DENV2 CPE,SIRT5 inh,CAL PDZ FP-1,CAL PDZ FP-2
Nc1ccn([C@H]2CS[C@@H](CO)O2)c(=O)n1,4,-11,27*,·,-5,-1
C[C@@H]1CN([C@H](C)CO)C(=O)c2cc(NC(=O)CCC(F)(F)F)ccc2O[C@@H](C)CCCCO[C@@H]1CN(C)Cc1ccc(C(F)(F)F)cc1,0,1,10,21*,·,·
COc1ccc(S(=O)(=O)N(C)C[C@H]2Oc3ccc(NC(=O)CCCN(C)C)cc3CC(=O)N([C@@H](C)CO)C[C@@H]2C)cc1,0,-17,19,-5,·,·
COc1ccc(S(=O)(=O)Nc2ccc3c(c2)CC(=O)N([C@H](C)CO)C[C@@H](C)[C@H](CN(C)C(=O)NC(C)C)O3)cc1,1,-6,-10,3,·,·
O=S1(=O)CC(O)C(O)CS1 (centres undefined),65*,3,-5,·,·,·
COc1cccc(-c2ccc([C@H]3[C@H](CO)N4CCCCN(C(=O)c5ccc(F)cc5)C[C@@H]34)cc2)c1,1,1,37*,1,·,·
C[C@@H]1CN([C@H](C)CO)C(=O)c2cc(NC(=O)CCCN(C)C)ccc2O[C@@H]1CN(C)CC1CCCCC1,1,9,18,0,·,·
CCN(C[C@H]1N[C@@](Cc2ccccc2)(C(=O)OC)[C@H]2C(=O)N(C)C(=O)[C@@H]12)S(=O)(=O)c1ccc(OC(F)(F)F)cc1,-4,2,84*,6,-1,-1
CC(C)(C)OC(=O)N1CCC[C@H]1C(=O)N1CCC[C@H]1C(=O)NCc1ccc(F)cc1F,-2,-7,-1,17*,·,·
COc1ccc(NC(=O)N(C)C[C@@H]2Oc3c(NC(=O)CCCCCC(=O)Nc4ccccc4N)cccc3C(=O)N([C@H](C)CO)C[C@H]2C)cc1,-1,3,-11,·,·,·
COc1ccc(S(=O)(=O)N2CCCCCC2)cc1C(=O)N(C)CCOc1ccc(Cl)cc1,1,-2,1,-1,-2,-3
Nc1nonc1-n1nnc(C(=O)N/N=C/c2ccc(O)cc2)c1COc1ccc(F)cc1,2,-1,0,-4,-4,0
Cn1cccc1/C=C1\SC(=S)N(NC(=O)c2ccccc2O)C1=O,·,16,5,5,-7,-1
Cc1cccc2sc(N(CCCN(C)C)C(=O)c3ccc4ncsc4c3)nc12,76*,-3,4,-2,-2,-5
COc1ccc(-c2nn(CCC(=O)O)cc2/C=C2\SC(N)=NC2=O)cc1OC,5,-2,-9,28*,-10,-3
COc1ccc(S(=O)(=O)Nc2ccc3c(c2)CC(=O)N([C@H](C)CO)C[C@@H](C)[C@@H](CN(C)Cc2ccc(C(F)(F)F)cc2)O3)cc1,-1,-2,23*,22*,·,·
O=C(O)CSc1nnc(-c2cccc(S(=O)(=O)N3CCCCC3)c2)o1,-5,-1,-1,-1,·,0
COc1ccc(NC(=O)COC(=O)C2CCN(S(=O)(=O)c3cccs3)CC2)cc1,·,-2,·,-4,2,-1
C[C@@H]1CN([C@H](C)CO)C(=O)c2cc(NC(=O)Nc3cccc4ccccc34)ccc2O[C@@H](C)CCCCO[C@@H]1CN(C)Cc1ccc(C(F)(F)F)cc1,·,·,72*,·,·,·
C[C@H]1CN([C@@H](C)CO)C(=O)CCCn2cc(nn2)CO[C@@H]1CN(C)S(=O)(=O)c1ccc(Oc2ccccc2)cc1,10,2,35*!,-9,·,·
C[C@H]1CN([C@@H](C)CO)C(=O)CCCn2cc(nn2)CO[C@H]1CN(C)Cc1ccccc1C(F)(F)F,2,47,-7,0,·,·
COc1cc(OC)cc(C(=O)NCCC(c2ccccc2)c2ccccc2)c1,-2,-7,45*,2,-4,-1
N#CCC(=O)Nc1ccc(C(=O)OCC(=O)NCc2ccc3c(c2)OCO3)cc1,-2,-9,6,-1,-1,-1
O=C(NCCCN1CCCC1=O)C1CCC(CNS(=O)(=O)c2ccc(Cl)cc2)CC1 (centres undefined),-1,16,-3,-22,·,0
CCCCn1c(O)c(N=Nc2ccccc2O)c2ccccc21,-3,-2,·,·,37*,0
SMILES,ERAP1 HTS inh,S100A4 inh HTS,DENV2 CPE,SIRT5 inh,CAL PDZ FP-1,CAL PDZ FP-2
CCNC(=O)Nc1ccc2c(c1)C(=O)N(C)[C@H]1CC[C@H](CC(=O)NCc3ccc(F)cc3)O[C@H]1CO2,0,11,-2,-7,·,·
CN1C(=O)c2cc(NC(=O)c3ccc(F)c(F)c3)ccc2OC[C@@H]2O[C@H](CC(=O)N3CCOCC3)CC[C@H]21,3,-2,1,7,·,·
O=C(COc1cccnc1[N+](=O)[O-])Nc1ccccc1Sc1ccccc1,4,11,32*,·,-4,-1
Cc1ccc(C2CC(=O)C=C(NCC(C)C)C2)cc1 (centres undefined),14,-5,-5,15*,-2,-2
C[C@@H]1CN([C@@H](C)CO)C(=O)Cc2cc(NC(=O)Nc3ccc(C(F)(F)F)cc3)ccc2O[C@H]1CN(C)S(=O)(=O)c1cccs1,0,-4,35*,9,·,·
C[C@@H]1CCCCO[C@H](CN(C)Cc2ccc(C(F)(F)F)cc2)[C@@H](C)CN([C@@H](C)CO)C(=O)c2cc(NC(=O)CCC(F)(F)F)ccc2O1,-2,-8,21*,3,·,·
O=C(O)c1ccc(NC2=C(Cl)C(=O)c3ccccc3C2=O)cc1,8,5,6,3,-6,2
O[C@@H]1CN(Cc2cccs2)[C@@H](c2ccccc2)C[C@H]1n1cc(-c2ccc(F)cc2)nn1,-2,-2,51*,3,·,·
Cc1ccc(S(=O)(=O)Nc2ccc3c(c2)C(=O)N([C@@H](C)CO)C[C@@H](C)[C@H](CN(C)C(=O)NC2CCCCC2)OCCCC[C@H](C)O3)cc1,-2,-4,10,3,·,·
CO[C@H]1CN(C)C(=O)c2cc(NC(C)=O)ccc2OC[C@H](C)N(C(=O)CC2CC2)C[C@@H]1C,-1,2,36*,-1,·,·
CCOC(=O)C1=C(COC(=O)Cc2ccccc2[N+](=O)[O-])NC(=O)NC1C (centres undefined),-2,-4,38*,·,·,·
c1ccc(-c2ccncc2)nc1,-1,-3,79*,·,-4,0
